Results on 31 compounds are retold here after ChEMBL document CHEMBL4316636, “Tetrandraxanthones A-I, Prenylated and Geranylated Xanthones from the Stem Bark of Garcinia tetrandra” (J Nat Prod, 2019).

By IC50 is commonly meant the midpoint of a concentration-inhibition curve. Low values mean higher potency, high ones lower potency.

Format in all cases: functional, cell-based
The test system of one assay is KB. Briefly: Cytotoxicity in human KB cells incubated for 72 hrs by MTT assay. In a few lines: (§1)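 MTT colorimetric read-out after 72 h incubation of tumour cells: Hep G2 hepatocellular carcinoma, HeLa S3 cervix adenocarcinoma, MCF-7 breast adenocarcinoma, HT-29 colon adenocarcinoma, and KB epidermoid carcinoma. IC50 is given as the mean ± SD of three experiments, with doxorubicin as the positive control. HeLa S3 and KB were screened first.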
For orientation: Formazan colour is commonly taken as a measure of viable cells.

The subject of the next assay is HeLa S3. In words: Cytotoxicity in human HeLaS3 cells incubated for 72 hrs by MTT assay. To be noted: HeLa S3, 72 h. In a few lines:
as §1

Another assay relates to MCF7. Briefly: Cytotoxicity in human MCF7 cells incubated for 72 hrs by MTT assay. To be noted: MCF7, 72 h. A digest of the protocol:
as §1

The subject of a further assay is HepG2. Briefly: Cytotoxicity in human HepG2 cells incubated for 72 hrs by MTT assay. Particulars: HepG2, 72 h. In a few lines: as §1
The next assay concerns HT-29. In words: Cytotoxicity in human HT-29 cells incubated for 72 hrs by MTT assay. To be noted: HT-29, 72 h. In a few lines: as §1

Consider `O=c1c2cc(O)ccc2oc2cc(O)cc(O)c12`, for which the IC50 in the assay with KB, with HeLa S3, with MCF7, with HepG2 and in the assay with HT-29 was > 10 µM in each case.

On to `O=c1c2cc(O)c(O)cc2oc2cc(O)cc(O)c12`, for which the IC50 in the assay with KB, in the assay with HeLa S3, with MCF7, with HepG2 and in the assay on HT-29 was > 10 µM throughout.

For `COc1c(O)cc2oc3c(C/C=C(\C)CCC=C(C)C)c(O)c(CC=C(C)C)c(O)c3c(=O)c2c1CC=C(C)C`, the IC50 with KB, in the assay on HeLa S3, with MCF7, in the assay with HepG2 and with HT-29 was > 10 µM each time.

As for `C=CC(C)(C)c1c(OC)c(CC=C(C)C)c(O)c2c(=O)c3ccc(O)c(O)c3oc12` [NIGROLINEAXANTHONE E], the IC50 in the assay with KB, with HeLa S3, in the assay on MCF7, in the assay on HepG2 and in the assay with HT-29 was > 10 µM throughout.

As to `COc1c(OC)c(OC)c2c(=O)c3c(O)c4c(cc3oc2c1OC)OC(C)(C)C=C4`, the IC50 in the assay on KB, in the assay on HeLa S3, in the assay with MCF7, with HepG2 and in the assay on HT-29 was > 10 µM in each case.

Turning to `COc1c(O)cc2oc3c(C/C=C(\C)CCC=C(C)C)c(O)cc(O)c3c(=O)c2c1CC=C(C)C`, the IC50 in the assay with KB was 4.9 µM; with HeLa S3 it was 5.8 µM; in the assay with MCF7, 4.3 µM; with HepG2, > 10 µM; with HT-29, > 10 µM.

As for `COc1c(O)cc2oc3cc(O)cc(O)c3c(=O)c2c1CC1=C(C)CCCC1(C)C`, the IC50 in the assay with KB, in the assay with HeLa S3, in the assay with MCF7, with HepG2 and with HT-29 was > 10 µM each time.

For `C=C1CCCC(C)(C)C1Cc1c(OC)c(O)cc2oc3cc(O)cc(O)c3c(=O)c12` (stereo not given), the IC50 in the assay on KB, in the assay on HeLa S3, in the assay on MCF7, in the assay on HepG2 and in the assay with HT-29 was > 10 µM each time.

Consider `COc1c(O)cc2oc3cc(O)c(CC=C(C)C)c(O)c3c(=O)c2c1CCC(C)(C)O` [GARCINONE D], for which the IC50 in the assay on KB, with HeLa S3, in the assay on MCF7, with HepG2 and with HT-29 was > 10 µM in each case.

For the compound `COc1c(O)cc2oc3c4c(cc(O)c3c(=O)c2c1CC=C(C)C)OC(C)(CCC=C(C)C)C=C4` (stereo not given), the IC50 in the assay with KB, with HeLa S3, in the assay on MCF7, with HepG2 and in the assay on HT-29 was > 10 µM in each case.

With `O=c1c2cc(O)ccc2oc2cccc(O)c12`, the IC50 in the assay on KB, in the assay on HeLa S3, in the assay on MCF7, in the assay with HepG2 and in the assay on HT-29 was > 10 µM throughout.

As for `COc1c(O)cc2oc3cc4c(c(O)c3c(=O)c2c1CC=C(C)C)C=CC(C)(C)O4` [MANGOSTANIN], the IC50 came to 1.7 µM with KB; 1.9 µM with HeLa S3; 1.9 µM with MCF7; 3.4 µM in the assay with HepG2; 1.6 µM in the assay on HT-29.

For `COc1cccc2c1C(=O)c1c(O)c3c(c(O)c1C2=O)C[C@@](O)(C(=O)CO)C[C@@H]3O[C@H]1C[C@H](N)[C@H](O)[C@H](C)O1` [DOXORUBICIN], the IC50 worked out at 0.01 µM with KB; 0.12 µM with HeLa S3; 0.49 µM in the assay on MCF7; 1.43 µM with HepG2; 0.34 µM with HT-29.

As to `COc1c(O)cc2oc3cc(O)cc(O)c3c(=O)c2c1C/C=C(\C)CCC=C(C)C` [RUBRAXANTHONE], the IC50 in the assay on KB, in the assay with HeLa S3, in the assay with MCF7, in the assay on HepG2 and in the assay with HT-29 was > 10 µM each time.

`COc1c(O)cc2oc3cc4c(c(O)c3c(=O)c2c1CC=C(C)C)CCC(C)(C)O4`: the IC50 with KB, in the assay on HeLa S3, in the assay on MCF7, in the assay on HepG2 and with HT-29 was > 10 µM throughout.

With `COc1c(O)cc2oc3cc(O)cc(O)c3c(=O)c2c1CC=C(C)C`, the IC50 in the assay on KB, with HeLa S3, with MCF7, in the assay with HepG2 and in the assay with HT-29 was > 10 µM each time.

For `C=CC(C)(C)c1c2c(c(O)c3c(=O)c4ccc(O)c(O)c4oc13)C=CC(C)(C)O2` [MACLURAXANTHONE], the IC50 with KB is 7.4 µM; with HeLa S3, 6.7 µM; in the assay with MCF7, > 10 µM; with HepG2, > 10 µM; in the assay with HT-29, > 10 µM.

For the compound `COc1c(O)cc2oc3cc(O)cc(O)c3c(=O)c2c1C/C=C(\C)CCCC(C)(C)O` [BUTYRAXANTHONE D], the IC50 with KB, in the assay on HeLa S3, with MCF7, in the assay with HepG2 and with HT-29 was > 10 µM in each case.

On to `CC1(C)CCc2c(cc3oc4ccc(O)cc4c(=O)c3c2O)O1`, for which the IC50 in the assay with KB, with HeLa S3, with MCF7, with HepG2 and in the assay with HT-29 was > 10 µM in each case.

On to `COc1c(O)cc2oc3cc(O)c(CC=C(C)C)c(O)c3c(=O)c2c1CC=C(C)C` [MANGOSTIN], for which the IC50 with KB, in the assay on HeLa S3, with MCF7, in the assay with HepG2 and in the assay on HT-29 was > 10 µM each time.

Regarding `COc1c(O)cc2oc3cc(O)cc(O)c3c(=O)c2c1CCC1(C)CCCC(C)(C)O1` (stereo not given), the IC50 in the assay with KB, in the assay with HeLa S3, with MCF7, in the assay on HepG2 and with HT-29 was > 10 µM in each case.

As to `COc1c(O)cc2oc3cc4c(c(O)c3c(=O)c2c1CCC(C)(C)O)CCC(C)(C)O4`, the IC50 with KB, in the assay with HeLa S3, with MCF7, with HepG2 and with HT-29 was > 10 µM in each case.

With `COc1c(O)ccc2c(=O)c3c(O)c4c(cc3oc12)OC(C)(C)C=C4`, the IC50 in the assay with KB, with HeLa S3, with MCF7, in the assay on HepG2 and in the assay on HT-29 was > 10 µM throughout.

On to `O=c1c2ccc(O)c(O)c2oc2cc(O)cc(O)c12`, for which the IC50 in the assay on KB, in the assay with HeLa S3, in the assay with MCF7, in the assay on HepG2 and with HT-29 was > 10 µM each time.

`COc1c(O)cc2oc3cc(O)cc(O)c3c(=O)c2c1CCC(C)(O)CCC=C(C)C` (stereo not given): the IC50 with KB, in the assay with HeLa S3, with MCF7, in the assay with HepG2 and in the assay with HT-29 was > 10 µM in each case.

On to `COc1c(O)c(OC)c2oc3cc4c(c(O)c3c(=O)c2c1OC)C=CC(C)(C)O4`, for which the IC50 in the assay with KB, in the assay with HeLa S3, with MCF7, in the assay on HepG2 and in the assay with HT-29 was > 10 µM each time.

`COc1c(O)cc2oc3c(CC=C(C)C)c(O)cc(O)c3c(=O)c2c1CCC(C)(O)CCC=C(C)C` (stereo not given): the IC50 with KB was 7.1 µM; in the assay on HeLa S3 it was > 10 µM; in the assay with MCF7, 8.8 µM; with HepG2 it was > 10 µM; in the assay with HT-29, > 10 µM.

On to `COc1c(O)cc2oc3c4c(cc(O)c3c(=O)c2c1C/C=C(\C)CCC=C(C)C)OC(C)(C)C=C4`, for which the IC50 in the assay on KB, in the assay on HeLa S3, with MCF7, with HepG2 and in the assay on HT-29 was > 10 µM throughout.

With `COc1c(O)cc2oc3c(CC=C(C)C)c(O)cc(O)c3c(=O)c2c1CC=C(C)C`, the IC50 in the assay on KB, in the assay with HeLa S3, with MCF7, in the assay on HepG2 and in the assay with HT-29 was > 10 µM in each case.

Take `COc1c(O)cc2oc3c(C/C=C(\C)CCC=C(C)C)c(O)cc(O)c3c(=O)c2c1CCC(C)(C)O`: the IC50 in the assay with KB, with HeLa S3, in the assay on MCF7, in the assay with HepG2 and in the assay with HT-29 was > 10 µM throughout.

Regarding `COc1c(O)cc2oc3c(CC=C(C)C)c(O)cc(O)c3c(=O)c2c1C/C=C(\C)CCC=C(C)C`, the IC50 is 7.1 µM with KB; 9 µM with HeLa S3; 7 µM in the assay with MCF7; > 10 µM in the assay on HepG2; > 10 µM with HT-29.
